Source: ChEMBL document CHEMBL3421619, “Nicotinic Acid Adenine Dinucleotide Phosphate Analogues Substituted on the Nicotinic Acid and Adenine Ribosides. Effects on ReceptorMediated Ca²⁺ Release” (J Med Chem, 2015)

Columns and labels:
[1] = system: Strongylocentrotus purpuratus; assay: Displacement of [32P]NAADP from NAADP receptor in Strongylocentrotus purpuratus egg homogenates incubated for 90 mins by liquid scintillation counting method relative to NAADP
Outline: (§1)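 Competition binding in filter plates: S. purpuratus egg homogenate incubated 90 min simultaneously with 0.2 nM [32P]NAADP and seven concentrations of test ligand; filtered, washed, filter-bound radioactivity counted by liquid scintillation; IC50 ± SEM with n; fold values relative to NAADP.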

[2] = Activation of NAADP receptor in Strongylocentrotus purpuratus egg homogenates assessed as Ca2+ release by Fluo-3 dye based fluorometric assay
Outline: (§2)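 Egg homogenate microsomes from S. purpuratus loaded with Ca2+ in presence of ATP and 3 μM fluo-3; analogue added at a range of concentrations and released Ca2+ read as fluorescence increase (excitation 490 nm, emission 535 nm) on a plate reader; pH 7.2; triplicate; EC50 from concentration–response; fold values relative to NAADP.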

[3] = system: Strongylocentrotus purpuratus; assay: Desensitization of NAADP receptor in Strongylocentrotus purpuratus egg homogenates assessed as inhibition of NAADP-induced Ca2+ release pre-treated for 7 mins before NAADP addition by Fluo-3 dye based fluorometric assay relative to NAADP
Outline: (§3)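 S. purpuratus egg homogenates pretreated 7 min with varying analogue concentrations, then challenged with saturating NAADP (1 μM); Ca2+ release read by fluo-3 fluorescence (ex 490/em 535 nm); IC50 for inhibition of release from concentration–response, triplicate, reported ± SEM with n; fold values relative to NAADP.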

[4] = Desensitization of NAADP receptor in Strongylocentrotus purpuratus egg homogenates assessed as inhibition of NAADP-induced Ca2+ release pre-treated for 7 mins before NAADP addition by Fluo-3 dye based fluorometric assay; outline: as §3
[5] = system: Strongylocentrotus purpuratus; assay: Activation of NAADP receptor in Strongylocentrotus purpuratus egg homogenates assessed as Ca2+ release by Fluo-3 dye based fluorometric assay relative to NAADP; outline: as §2
[6] = Displacement of [32P]NAADP from NAADP receptor in Strongylocentrotus purpuratus egg homogenates incubated for 90 mins by liquid scintillation counting method; outline: as §1
[7] = Activation of NAADP receptor in sea urchin egg homogenates assessed as Ca2+ release; type: tissue-based, Echinoidea; outline: as §2
[8] = system: Strongylocentrotus purpuratus; assay: Ratio of activation of NAADP receptor in Strongylocentrotus purpuratus egg homogenates by Ca2+ release assay to IC50 for desensitization of NAADP receptor in Strongylocentrotus purpuratus egg homogenates by Ca2+ release assay
[9] = system: Strongylocentrotus purpuratus; assay: Ratio of activation of NAADP receptor in Strongylocentrotus purpuratus egg homogenates by Ca2+ release assay to IC50 for NAADP receptor in Strongylocentrotus purpuratus egg homogenates by [32P]NAADP binding assay

| SMILES | Ratio IC50 [1] | EC50 [2] [µM] | Ratio IC50 [3] | IC50 [4] [µM] | Ratio EC50 [5] | IC50 [6] [µM] | EC50 [7] [µM] | Ratio [8] | Ratio [9] |
| --- | --- | --- | --- | --- | --- | --- | --- | --- | --- |
| Nc1ncnc2c1ncn2[C@@H]1O[C@H](COP(=O)([O-])OP(=O)(O)OC[C@@H]2O[C@H]([n+]3cc(CCCO)cc(C(=O)O)c3)[C@@H](O)[C@H]2O)[C@@H](O)[C@H]1OP(=O)(O)O | 132 | 4.43 | 260 | 0.122 | 172 | 0.049 | – | – | – |
| NCCCc1cc(C(=O)O)c[n+]([C@H]2O[C@@H](COP(=O)(O)OP(=O)([O-])OC[C@H]3O[C@@H](n4cnc5c(N)ncnc54)[C@H](OP(=O)(O)O)[C@@H]3O)[C@H](O)[C@@H]2O)c1 | > 2e+06 | > 1000 | 1.43e+06 | 674 | > 33300 | > 1000 | – | – | – |
| CC(=O)Nc1cc(C(=O)O)c[n+]([C@H]2O[C@@H](COP(=O)(O)OP(=O)([O-])OC[C@H]3O[C@@H](n4cnc5c(N)ncnc54)[C@H](OP(=O)(O)O)[C@@H]3O)[C@H](O)[C@@H]2O)c1 | 40.5 | 0.626 | 45.7 | 0.0215 | 24.3 | 0.015 | – | – | – |
| [N-]=[N+]=Nc1nc2c(N)ncnc2n1[C@@H]1O[C@H](COP(=O)([O-])OP(=O)(O)OC[C@@H]2O[C@H]([n+]3cccc(C(=O)O)c3)[C@@H](O)[C@H]2O)[C@@H](O)[C@H]1OP(=O)(O)O | 1.9 | 0.0477 | 1.3 | 0.0006 | 1.8 | 0.0007 | – | – | – |
| Nc1ncnc2c1ncn2[C@@H]1O[C@H](COP(=O)([O-])OP(=O)(O)OC[C@@H]2O[C@H]([n+]3cc(O)cc(C(=O)O)c3)[C@@H](O)[C@H]2O)[C@@H](O)[C@H]1OP(=O)(O)O | 51 | 1.93 | 49.1 | 0.0231 | 74.9 | 0.0189 | – | – | – |
| Nc1ncnc2c1nc(Br)n2[C@@H]1O[C@H](COP(=O)([O-])OP(=O)(O)OC[C@@H]2O[C@H]([n+]3cccc(C(=O)O)c3)[C@@H](O)[C@H]2O)[C@@H](O)[C@H]1OP(=O)(O)O | 42.4 | 0.709 | 32.6 | 0.0153 | 27.5 | 0.0157 | – | – | – |
| Nc1ncnc2c1ncn2[C@@H]1O[C@H](COP(=O)(O)OP(=O)(O)OC[C@@H]2O[C@H]([n+]3cccc(C(=O)[O-])c3)[C@@H](O)[C@H]2O)[C@@H](O)[C@H]1OP(=O)(O)O [NICOTINIC ACID ADENINE DINUCLEOTIDE PHOSPHATE] | – | 0.0258 | – | 0.00047 | – | 0.00037 | 0.02 | – | – |
| CC(C)(C)OC(=O)NCCCc1cc(C(=O)O)c[n+]([C@H]2O[C@@H](COP(=O)(O)OP(=O)([O-])OC[C@H]3O[C@@H](n4cnc5c(N)ncnc54)[C@H](OP(=O)(O)O)[C@@H]3O)[C@H](O)[C@@H]2O)c1 | 8840 | 160 | 2000 | 0.942 | 6200 | 3.27 | – | – | – |
| CC(=O)NCCCc1cc(C(=O)O)c[n+]([C@H]2O[C@@H](COP(=O)(O)OP(=O)([O-])OC[C@H]3O[C@@H](n4cnc5c(N)ncnc54)[C@H](OP(=O)(O)O)[C@@H]3O)[C@H](O)[C@@H]2O)c1 | 4880 | 41.7 | 2620 | 1.23 | 1620 | 1.8 | – | – | – |
| [N-]=[N+]=NCCCc1cc(C(=O)O)c[n+]([C@H]2O[C@@H](COP(=O)(O)OP(=O)([O-])OC[C@H]3O[C@@H](n4cnc5c(N)ncnc54)[C@H](OP(=O)(O)O)[C@@H]3O)[C@H](O)[C@@H]2O)c1 | 152 | 30.7 | 97 | 0.0456 | 1190 | 0.0563 | – | – | – |
| [N-]=[N+]=Nc1cc(C(=O)O)c[n+]([C@H]2O[C@@H](COP(=O)(O)OP(=O)([O-])OC[C@H]3O[C@@H](n4c(Br)nc5c(N)ncnc54)[C@H](OP(=O)(O)O)[C@@H]3O)[C@H](O)[C@@H]2O)c1 | 1000 | 1360 | 1220 | 0.576 | 52800 | 0.372 | – | – | – |
| CSc1cc(C(=O)O)c[n+]([C@H]2O[C@@H](COP(=O)(O)OP(=O)([O-])OC[C@H]3O[C@@H](n4cnc5c(N)ncnc54)[C@H](OP(=O)(O)O)[C@@H]3O)[C@H](O)[C@@H]2O)c1 | 18.4 | 0.151 | 8.9 | 0.0042 | 5.9 | 0.0068 | – | 100 | 100 |
